The values below come from ChEMBL document CHEMBL1157882, “Novel 2-[(benzylamino)methyl]pyrrolidine-3,4-diol derivatives as alpha-mannosidase inhibitors and with antitumor activities against hematological and solid malignancies” (Bioorg Med Chem, 2010).

The source made the active and inactive calls. The calls are words filed in the database; no cut-off is given here.

Test [1] is described as follows: Cytotoxicity in human multiple myeloma cells assessed as viable cells at 200 uM after 24 hrs by annexin V/propidium iodide staining based flow cytometry (reference value: 48.2%). The test is classed as functional. The conditions noted are these: Multiple myeloma cell, read-out: Activity.
Test [2] can be described thus: Cytotoxicity in human B-CLL assessed as viable cells at 200 uM after 24 hrs by annexin V/propidium iodide staining based flow cytometry (reference value: 65.8 to 78%). The test is classed as functional. The conditions noted are these: read-out: Activity.
The next test deals with Saccharomyces cerevisiae. Briefly: Inhibition of alpha-glucosidase from yeast at 1 mM at pH 7. The method, boiled down:
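Glycosidase panel of commercial enzymes assayed at each enzyme's optimal pH with compound at 1 mM; percentage inhibition of enzyme activity calculated.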

Test [3] can be described thus: Cytotoxicity against human U87 cells after 72 hrs by colorimetric assay. The test is classed as functional, cell-based, U-87MG ATCC. The conditions noted are these: Homo sapiens, U-87 MG, 72 h; read-out: IC50. In short, it runs like this:
(§1)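 Cells grown in McCoy's medium (adherent lines) or RPMI-1640 (U266), each with 10% FBS, L-glutamine and antibiotics, at 37 °C in 5% CO₂. Compound dissolved as a 100 mM DMSO stock, final DMSO ≤0.4%. Cells were exposed for 72 h across a 10^-2 to 400 µM range. Viability was read by CellTiter 96 Aqueous (2–4 h incubation, absorbance 490 nm). Triplicate wells; IC50 from curve fitting.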

The test system of test [4] is MCF7. Briefly: Increase in CDKN1A mRNA level in human MCF7 cells at 50 uM after 12 hrs by TLDA. The test is classed as functional, cell-based. In short, it runs like this: (§2)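 SKBR3 and MCF7 cells seeded at 2 × 10⁵ per well, treated 12 h with 50 µM compound (DMSO stock); total RNA extracted, cDNA made with random hexamers, gene expression profiled by TaqMan low-density arrays (qPCR, duplicate per gene). Normalised to RPLP0; fold change versus DMSO vehicle-treated cells, calculated as 2^-ΔΔCT.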

For another test, the system named is A549. Kind of test: Cytotoxicity against human A549 cells after 72 hrs by colorimetric assay in presence of antioxidant N-acetyl-cysteine. The test is classed as functional, cell-based.
For test [5], the system named is SK-BR-3. Briefly: Increase in CDKN1C mRNA level in human SKBR3 cells at 50 uM after 12 hrs by TLDA. The test is classed as functional, cell-based. The method, boiled down:
as §2

A short description of test [6]: Cytotoxicity in human B-CLL assessed as early apoptotic cells at 200 uM after 24 hrs by annexin V/propidium iodide staining based flow cytometry (reference value: 3.6 to 20.2%). The test is classed as functional.
The test system of test [7] is MCF7. Kind of test: Decrease in hTERT mRNA level in human MCF7 cells at 50 uM after 12 hrs by TLDA. The test is classed as functional, cell-based. In short, it runs like this:
as §2

Test [8] concerns SK-BR-3. Briefly: Cell cycle arrest in human SKBR3 cells by accumulation of cells at G1 phase at 200 uM after 48 hrs by propidium iodide-staining based flow cytometry (reference value: 54%). The test is classed as functional.
The subject of test [9] is MCF7. Briefly: Cytotoxicity against human MCF7 cells after 72 hrs by colorimetric assay. The test is classed as functional, cell-based. The conditions noted are these: Homo sapiens, MCF7, 72 h; read-out: IC50. In short, it runs like this: as §1
Test [10] can be described thus: Cytotoxicity in human B-CLL assessed as early apoptotic cells at 50 uM after 24 hrs by annexin V/propidium iodide staining based flow cytometry (reference value: 3.6 to 20.2%). The test is classed as functional.
A short description of test [11]: Cytotoxicity in human multiple myeloma cells assessed as early apoptotic cells at 50 uM after 24 hrs by annexin V/propidium iodide staining based flow cytometry (reference value: 0.1%). The test is classed as functional, Multiple myeloma cell.
Test [12] is described as follows: Cytotoxicity in human multiple myeloma cells assessed as pre-necrotic cells at 50 uM after 24 hrs by annexin V/propidium iodide staining based flow cytometry (reference value: 42.1%). The test is classed as functional, Multiple myeloma cell.
The test system of test [13] is MCF7. Kind of test: Decrease in CDC25 mRNA level in human MCF7 cells at 50 uM after 12 hrs by TLDA. The test is classed as functional, cell-based. The method, boiled down: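 SKBR3 or MCF7 cells, 2×10⁵/well, treated with 50 µM for 12 h. Total RNA was column-purified and reverse-transcribed with random hexamers, then assayed on TaqMan low-density arrays. Expression was normalised to RPLP0, with fold change versus DMSO-vehicle cells calculated as 2^-ΔΔCT. Q-PCR run in duplicate per gene.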

Test [14] can be described thus: Cytotoxicity in human multiple myeloma cells assessed as early apoptotic cells at 200 uM after 24 hrs by annexin V/propidium iodide staining based flow cytometry (reference value: 0.1%). The test is classed as functional, Multiple myeloma cell.
A short description of test [15]: Cytotoxicity in human B-CLL assessed as pre-necrotic cells at 100 uM after 24 hrs by annexin V/propidium iodide staining based flow cytometry (reference value: 1.3 to 3.7%). The test is classed as functional.
The nature of test [16]: Cytotoxicity in human multiple myeloma cells assessed as late apoptotic/necrotic cells at 100 uM after 24 hrs by annexin V/propidium iodide staining based flow cytometry (reference value: 9.1%). The test is classed as functional, Multiple myeloma cell.
Another test deals with Jurkat. Briefly: Cytotoxicity in human Jurkat cells overexpressing Bcl2 assessed as cell death at 50 uM after 72 hrs by propidium iodide-staining based flow cytometry. The test is classed as functional. In short, it runs like this: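 Jurkat T cells stably overexpressing Bcl-2, plus vector controls, in RPMI-1640 with 10% FBS. Seeded at 4×10⁴ per well and treated for 72 h with 40 µM etoposide, 2 µM doxorubicin or 50 µM compound. Dead cells counted by propidium iodide staining and flow cytometry; means of triplicates with SD.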

Test [17] in a line: Cytotoxicity in human B-CLL assessed as viable cells at 50 uM after 24 hrs by annexin V/propidium iodide staining based flow cytometry (reference value: 65.8 to 78%). The test is classed as functional. The conditions noted are these: read-out: Activity.
Test [18] can be described thus: Cytotoxicity in human multiple myeloma cells assessed as late apoptotic/necrotic cells at 50 uM after 24 hrs by annexin V/propidium iodide staining based flow cytometry (reference value: 9.1%). The test is classed as functional, Multiple myeloma cell.

In the case of `OC[C@H](NC[C@H]1NC[C@H](O)[C@@H]1O)c1ccc(-c2ccc(C(F)(F)F)cc2)cc1`, the viability at 200 µM in test [1] stood at 3%; in [2], 1.6%. Besides, the inhibition in the test on Saccharomyces cerevisiae is below 10%. In addition, the IC50 in [3] was 80 µM; in the test with MCF7 [9], 77 µM. Also, the outcome in the test with MCF7 [4], in the test with A549, in the test on SK-BR-3 [5], in the test on MCF7 [7], with MCF7 [13] and with Jurkat was Active. The Activity came to 1% in test [6]; 42% in the test with SK-BR-3 [8]; 11.3% in test [10]; 2.3% in test [11]; 17% in test [12]; 0.3% in test [14]. In addition, the Activity in test [15] amounted to 0.8%; in [16] it was 52.6%; in test [18], 37.9%. Further, the viability at 50 µM in test [17] came out at 27%.
